Experiments:
[1] = system: Jejunum; assay: Drug uptake in Wistar rat jejunum blood vessel assessed as rate of drug appearance at 100 uM at pH 6.4 by in-situ single-pass perfusion method; assay type: ADME, tissue-based; settings: in vivo, pH 6.4, 100 µM
Summary of the method: (§1)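 Rats fasted 18–24 h, anesthetized with intraperitoneal pentobarbital. Isolated cannulated jejunal segment kept at 37°C in Krebs–Henseleit buffer with 3% BSA and 10 mM glucose. Vascular perfusion with Krebs–Henseleit (pH 7.4) at 2.5 ml/min. Lumen perfused at 0.2 ml/min with phosphate buffer (pH 5.4, 6.4 or 7.4) containing 100 µM drug plus FD-4. Luminal and vascular samples assayed by HPLC (UV 258 nm). Parameters normalized to 10 cm intestine. Mean ± S.D., n = 3–6.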

[2] = system: Jejunum; assay: Drug uptake in Wistar rat jejunum lumen assessed as rate of drug appearance at 100 uM by in-situ single-pass perfusion method; assay type: ADME, tissue-based; settings: in vivo; summary of the method: as §1
[3] = system: Jejunum; assay: Drug uptake in Wistar rat jejunum blood vessel assessed as rate of drug appearance at 100 uM by in-situ single-pass perfusion method; assay type: ADME, tissue-based; settings: in vivo; summary of the method: as §1
[4] = Partition coefficient, log P between n-octanol and phosphate buffer at pH 7.4; assay type: physicochemical
[5] = system: Jejunum; assay: Intracellular drug level in Wistar rat jejunum at 100 uM at pH 6.4 by in-situ single-pass perfusion method; assay type: ADME, tissue-based; settings: in vivo; summary of the method: as §1
[6] = system: Jejunum; assay: Apparent absorption clearance in Wistar rat jejunum at 100 uM at pH 6.4 by in-situ single-pass perfusion method; assay type: ADME, tissue-based; settings: in vivo; summary of the method: as §1

With `O=C(O)CN1C[C@@H](c2cccs2)SC[C@H](N[C@@H](CCc2ccccc2)C(=O)O)C1=O` [TEMOCAPRILAT] the Drug uptake [1] was 0.193 nmol/min, the Drug uptake [2] was 2.25 nmol/min and the Drug uptake [3] was 1.22 nmol/min. For the same compound, the logD [4] was 2.5, the Drug uptake [5] was 2.99 nmol/g and the “CL(app)” value [6] was 1.87 µL/min.
